Screening results as filed in PubChem.
HIV Env fusion = HIV envelope-mediated fusion inhibition. AID 651610. HeLa-JRFL Env/CEM21 cell fusion, luciferase. inhibition, % at 12.3 µM. 360,000 compounds, 1.1% hits;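 active = mean replicate inhibition score of at least 50 and every replicate individually at or above 50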;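 note: 0% = plate neutral controls and 100% = maraviroc near 300 nM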
FGF22 binding = FGF22 (human) thermal shift binding; 340,000 compounds, 1.5% hits; activity (Tm shift, normalised), % at 9.99 µM; recombinant FGF22 thermal shift, SYPRO orange fluorescence; percent of sucrose octasulfate shift, DMSO zero; AID 651658; Q9HCT0;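 active = mean Tm shift, scaled 0 neutral to 100 positive control, at about 1.3% or above, every replicate too, limit read from the data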
E-sel inducer = induces E-selectin expression in human endothelial cells. 260,000 compounds, 0.37% hits. activation, % at 7.58 µM. HUVEC E-selectin immunofluorescence imaging; normalized: neutral wells 0, TNF-alpha wells 100. P16581;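 active = mean E-selectin-positive cell signal at least 10% of the positive control, reached in at least 60% of replicates, without over 20% cell loss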
Target sequence (P16581 whole entry, looked up): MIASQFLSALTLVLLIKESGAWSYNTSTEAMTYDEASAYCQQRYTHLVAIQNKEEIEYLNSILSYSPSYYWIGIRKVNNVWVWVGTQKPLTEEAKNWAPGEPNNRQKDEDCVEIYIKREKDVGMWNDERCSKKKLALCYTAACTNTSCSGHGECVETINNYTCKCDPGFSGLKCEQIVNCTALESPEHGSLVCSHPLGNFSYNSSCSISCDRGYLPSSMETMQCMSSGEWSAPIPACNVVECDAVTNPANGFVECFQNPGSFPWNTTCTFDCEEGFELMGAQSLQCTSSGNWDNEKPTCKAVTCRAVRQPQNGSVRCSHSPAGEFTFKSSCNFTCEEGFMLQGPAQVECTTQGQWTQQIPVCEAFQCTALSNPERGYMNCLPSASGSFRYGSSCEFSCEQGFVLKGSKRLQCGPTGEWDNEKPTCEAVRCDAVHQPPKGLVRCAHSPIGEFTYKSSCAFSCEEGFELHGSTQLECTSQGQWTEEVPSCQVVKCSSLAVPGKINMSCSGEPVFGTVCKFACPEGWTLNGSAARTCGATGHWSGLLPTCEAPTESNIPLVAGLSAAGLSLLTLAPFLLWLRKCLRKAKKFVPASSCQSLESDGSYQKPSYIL
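Material: HUVEC primary endothelial cells; Amount: 3,000 cells per well; Dosing: single concentration; Medium: EGM-2 growth medium on 0.1% gelatin-coated wells; Read-out basis: percent E-selectin-positive cells; Signal: immunofluorescence imaging; Control set: TNF-alpha, DMSO.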
S100A4 MyoIIA = blocks human S100A4 binding to myosin IIA peptide; P26447; S100A4/TAMRA-MyoIIA peptide fluorescence polarization; inhibition, % at 10.7 µM; 360,000 compounds, 0.14% hits; AID 652163;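 active = mean inhibition of at least 70% across replicates, with every replicate also reaching that level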
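Test system: S100A4 monomer protein. Medium: HEPES buffer with Ca2+, pH 7.2. Reagent: fluorescent myosin IIA peptide, 5 nM. Compound dosing: single-point compound testing. Timing: 5 min between mix addition and reading. Benchmarks: DMSO neutral and TFP positive wells.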
F508del corr = correctors of CFTR F508del function in bronchial epithelial cells | CFBE cells, YFP halide quenching; stimulated with forskolin plus potentiator P3; % fluorescence drop versus neutral controls | activity (quench increase), % at 7.58 µM | 350,000 compounds, 0.36% hits;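 active = mean added fluorescence quench of at least 8% versus neutral control, with both replicates also reaching 8%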;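 note: cells transiently co-express mutant CFTR-F508del with the halide-sensitive YFP; corrector assay measuring rescue of mutant channel to the surface after 24 h compound exposure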
Starred values were filed as active, the others as inactive; ? = inconclusive; . = no result shown; [ ] = dose if it differs, or a comment. Hits are enriched below; roughly 2.7% of the tested compounds scored in any of these assays.

SMILES	HIV Env fusion	FGF22 binding	E-sel inducer	S100A4 MyoIIA	F508del corr
CCOC(=O)c1c(/N=C/C2=C(O)CC(C)(C)CC2=O)sc(C(C)=O)c1C	-10	43*	-3	-3	-1
CCOC(=O)C1(CCOc2ccccc2)CCN(CCCn2cccn2)CC1	9	43*	.	0	1
NNC(=O)CN1C(c2ccccc2)=Nc2ccc(Br)cc2C1c1ccccc1 (stereo not given)	?	43*	.	3	-2
COCc1cc(CN2CCN(Cc3ccsc3)C(CCO)C2)ccc1OC (stereo not given)	-2	43*	2	-5	-1
CN(C)S(=O)(=O)c1ccc(C(=O)Nc2nc(-c3cc4ccccc4o3)cs2)cc1	36	0	.	-1	6
CC(C)NC(=O)Nc1ccc2c(c1)CC(=O)N([C@@H](C)CO)C[C@H](C)[C@H](CN(C)Cc1ccc(C(=O)O)cc1)O2	.	0	42*	-15	0
N#C[C@@H]1[C@H](c2ccccc2)[C@H](CO)N1C(=O)Cc1ccccc1	3[16.7 µM]	0	0	-18	1
O=C(Cn1nnc2c(cnn2-c2ccc(F)cc2)c1=O)Nc1ccccc1C(F)(F)F	4	43*	.	-3	4
O=C(c1ccccc1)N1CC2(C1)[C@H](c1ccccc1)[C@@H](CO)N2Cc1ccccn1	.	0	0	107*	2
C[C@@H]1CN([C@H](C)CO)C(=O)c2cc(NS(=O)(=O)c3ccc(Cl)cc3)ccc2O[C@@H](C)CCCCO[C@@H]1CN(C)Cc1ccc(C(F)(F)F)cc1	?	0	0	6	3
CN(C)C(=O)c1cccc(-c2ccc([C@H]3[C@H](CO)N4CCCCN(C(=O)C5CCC5)C[C@@H]34)cc2)c1	.	0	0	-12	1
COc1ccc2c3c(n(C)c2c1)[C@H](CO)N(C(=O)C1CCOCC1)CC31CCN(C(=O)C2CCOCC2)CC1	.	0	0	11	2
C[C@H](CO)N1C[C@H](C)[C@H](CN(C)S(C)(=O)=O)Oc2ccc(NC(=O)C3CCCCC3)cc2C1=O	-3[16.7 µM]	-1	41*	5	-2
COc1ccc(NC(=O)Nc2ccc3c(c2)C(=O)N([C@H](C)CO)C[C@H](C)[C@H](CN(C)CC2CC2)OCCCC[C@@H](C)O3)cc1	1[16.7 µM]	0	.	19	2
c1ccc(COc2ncnc3c2ncn3CCCNCc2cccs2)cc1	6	43*	0	-5	2
CC(C)CCNC(=S)NC1CCCC1	-52	.	.	.	.
COCC(=O)N1CC(=O)N2[C@H](C1)[C@H](c1ccc(Br)cc1)[C@@H]2CO	.	1	0	7	-6
CCC(=O)N1CC(=O)N2[C@H](C1)[C@H](c1ccc(C#Cc3cccc(OC)c3)cc1)[C@@H]2CO	.	.	0	2	2
C/C(N)=C(/C#N)C(=O)CSc1cc(C)c2ccccc2n1	18	43*	.	-5	0
CC(C)CCN(C(=O)c1csnn1)C(C(=O)NC1CCCC1)c1ccc(F)cc1 (stereo not given)	76*	0	0	4	2
C[C@@H]1CN([C@@H](C)CO)C(=O)c2cc(C#Cc3ccncc3)cnc2O[C@H]1CN(C)S(=O)(=O)c1ccccc1F	28[16.7 µM]	0	.	-13	-4
C[C@H](CO)N1C[C@H](C)[C@H](CN(C)Cc2ccncc2)Oc2ccc(NS(=O)(=O)c3cn(C)cn3)cc2CC1=O	.	0	.	-7	-1
CCOc1ncccc1C(=O)Nc1nnc(C2CC2)s1	-1	44*	.	-8	2
O=C(c1cc(COc2cccc3cnccc23)on1)N1CCCC(CCCO)C1 (stereo not given)	57*	0	0	-5	-2
C[C@H](CO)N1C[C@H](C)[C@@H](CN(C)Cc2ccc(Cl)c(Cl)c2)Oc2ccc(NC(=O)Cc3cn(C)c4ccccc34)cc2CC1=O	1[16.7 µM]	0	14	-8	4
SMILES	HIV Env fusion	FGF22 binding	E-sel inducer	S100A4 MyoIIA	F508del corr
COc1ccc(S(=O)(=O)Nc2cccc3c2O[C@@H](CN(C)C(=O)Nc2cccc4ccccc24)[C@H](C)CN([C@H](C)CO)C3=O)cc1	-3[16.7 µM]	.	4	.	1
COc1ccc(CNCC(=O)Nc2cc(C)nn2-c2nc(C)cc(C)n2)cc1OC	2	44*	0	-3	-2
C[C@H]1CN([C@@H](C)CO)C(=O)c2cccc(NC(=O)Nc3ccccc3)c2O[C@H]1CN(C)S(=O)(=O)c1cn(C)cn1	-14[16.7 µM]	0	0	11	1
COc1ccc(Nc2c(CCc3ccccc3)nc3nc(C)cc(C)n23)cc1	85*	-1	0	-6	2
C[C@H](CO)N1C[C@H](C)[C@@H](CN(C)S(=O)(=O)c2cccs2)Oc2ccc(NS(=O)(=O)c3ccc(Cl)cc3)cc2CC1=O	0[16.7 µM]	0	98*	-4	-1
O=C(CN(Cc1ccco1)C(=O)c1ccc(N2CCCC2=O)cc1)Nc1ccccc1C(F)(F)F	.	0	-2	-2	-3
O=C(C[C@H]1CC[C@H](NC(=O)Nc2ccc(F)cc2)[C@@H](CO)O1)NCc1cccc(F)c1	9[16.7 µM]	0	0	-11	0
COc1ccc(CC(=O)Oc2ccc(C)cc2Br)cc1OC	61*	0	0	0	-2
C[C@@H]1CCCCO[C@H](CN(C)Cc2ccc(Cl)c(Cl)c2)[C@H](C)CN([C@@H](C)CO)C(=O)c2cc(NS(=O)(=O)c3ccccc3)ccc2O1	57*[16.7 µM]	1	0	6	3
O=C(CSc1nc2ccccc2n1CCc1ccccc1)NC1CC1	16	0	1	-5	-1
COc1ccc(/C=N/NC(=O)c2ccc(COc3cccc4cccnc34)cc2)cc1OC	2	43*	.	6	.
N#C[C@@H]1[C@H](c2ccc(C3=CCCCC3)cc2)[C@H](CO)N1S(=O)(=O)c1ccccc1	.	0	1	16	0
O=C1CCCc2[nH]c3cccc(/C(=C/c4ccccc4)c4ccccc4)c3c21	70*	0	0	-20	0
CC(=O)Nc1ccc(C(=O)OCc2ccc(F)cc2)cc1	2	43*	.	0	.
COc1ccc(NC(=O)CCCCCN2C(=O)CCC2=O)cc1Cl	-9	.	.	.	.
CC(C)(C)NC(=O)CN(Cc1cccs1)C(=O)CNS(=O)(=O)c1ccc(F)cc1	0	43*	.	2	-1
O=C(C1=COCCO1)N(Cc1nnc(-c2ccc(Cl)cc2)o1)C1CC1	10	0	.	1	-1
O=C(Nc1nc(-c2cc3ccccc3o2)cs1)c1ccc(S(=O)(=O)N2CCCC2)cc1	57*	43*	0	-1	5
C[C@@H]1CN([C@@H](C)CO)S(=O)(=O)c2ccc(-c3ccncc3)cc2O[C@@H]1CN(C)Cc1ccc(Oc2ccccc2)cc1	43[16.7 µM]	0	0	6	6
COc1ccc(NC2=Nc3ccccc3N3C2=Nc2c(c(C)nn2-c2ccc(C)cc2)C3c2cccnc2)cc1 (stereo not given)	-79	.	.	.	.
